Measurements pooled from the literature.

Structure (SMILES) | system | setting | concentration
CC1(C)NC(=O)N(c2ccc(F)c(S(C)(=O)=O)c2)C1=O | male Swiss mouse, plasma | oral, 100 mg/kg, 24 h | 130 ng/mL
O=C1CCC(N2Cc3cc(C4CCN(Cc5ccccc5)CC4)ccc3C2=O)C(=O)N1 (stereo not drawn) | male CD-1 mouse, plasma | intravenous, 1 mg/kg, 15 min | 136 ng/mL
Cc1nc2ccc(OCc3ccc(C(F)(F)F)cc3)cc2[nH]1 | male BALB/c mouse, brain | intravenous, 1 mg/kg, 72 h | 2.9 ng/g
CC(C)c1cc(C(=O)NCCN)c2cnn(C(C)C)c2n1 | female BALB/c mouse, plasma | intraperitoneal, 50 mg/kg, 1 h | 2860 ng/mL
NCc1cc2c(cc1F)C(=O)N(C1CCC(=O)NC1=O)C2 (stereo not drawn) | male CD-1 mouse, plasma | oral, 10 mg/kg, 40.2 min | 85.3 ng/mL
CC1(C)NC(=O)N(c2ccc(F)c(Br)c2)C1=O | male Swiss mouse, plasma | oral, 100 mg/kg, 24 h | 12500 ng/mL
Cc1ccc2c(c1)C(=O)[C@]1(O)CCN(c3ccc4nc(C)ccc4c3)C1=N2 | mouse, brain | subcutaneous, 10 mg/kg, 30 min, single dose | 3.7 µM
CC(C)n1ncc2c(C(=O)NCC3(C)CNC3)cc(C3CC3)nc21 | female BALB/c mouse, plasma | intraperitoneal, 50 mg/kg, 4 h | 1230 ng/mL
CC(C)(C)S(=O)(=O)c1cc2c(Nc3ccc4scnc4c3)ncnc2cc1OCCOP(=O)(O)O | BALB/c mouse, plasma | oral, 10 mg/kg, 30 min | 1150 ng/mL
